Test [1] addresses T1, Signal transducer and activator of transcription 3 (Homo sapiens, UniProt P40763). As to the kind of experiment: Binding affinity to STAT3 (unknown origin).
Test [2] deals with T2, Protein cereblon/Signal transducer and activator of transcription 5A (Homo sapiens) (UniProt P42229+Q96SW2). As to the kind of experiment: Protac activity at CRBN/STAT5A in human MOLM16 cells assessed as degradation of STAT5A at 10 uM incubated for 4 hrs by Western blot analysis. Type of test: cell-based. The method in brief: (§1)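 Molm-16 cells treated 4 h with test compound at 0.01–10 μM, or control compounds at 10 μM. Lysates separated by SDS–PAGE, transferred to PVDF, blocked 1 h in 5% blocker/TBST, probed for each STAT protein, and detected by chemiluminescence.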
A general note: A western blot detects proteins with antibodies after separation by electrophoresis.

The target in test [3] is T3, Protein cereblon/Signal transducer and activator of transcription 1-alpha/beta (Homo sapiens) (UniProt P42224+Q96SW2). Kind of test: Protac activity at CRBN/STAT1 in human MOLM16 cells assessed as degradation of STAT1 at 10 uM incubated for 4 hrs by Western blot analysis. Type of test: cell-based. The method in brief: as §1
Test [4] concerns the target T4, Protein cereblon/Signal transducer and activator of transcription 6 (Homo sapiens) (UniProt P42226+Q96SW2). As to the kind of experiment: Protac activity at CRBN/STAT6 in human SUDHL1 cells assessed as degradation of STAT6 at 10 uM incubated for 18 hrs by Western blot analysis. The test is classed as cell-based. Put shortly: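 SU-DHL-1 cells exposed to compound over 0.01–10 μM, or controls at 10 μM, for 18 h. Lysates separated by SDS–PAGE and transferred to PVDF. Membranes blocked 1 h in 5% blocker/TBST, probed with primary then secondary antibodies, and developed by chemiluminescence for STAT1, STAT2, STAT4, STAT5A/B, STAT6 and STAT3.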

The target in test [5] is T5, Protein cereblon/Signal transducer and activator of transcription 5B (Homo sapiens) (UniProt P51692+Q96SW2). As to the kind of experiment: Protac activity at CRBN/STAT5B in human MOLM16 cells assessed as degradation of STAT5B at 10 uM incubated for 4 hrs by Western blot analysis. The test is classed as cell-based. Put shortly: as §1
The target in test [6] is T6, Protein cereblon/Signal transducer and activator of transcription 2 (Homo sapiens) (UniProt Q96SW2+P52630). Kind of test: Protac activity at CRBN/STAT2 in human SUDHL1 cells assessed as degradation of STAT2 at 10 uM incubated for 18 hrs by Western blot analysis. Type of test: cell-based. The method in brief:
(§2)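 SU-DHL-1 cells treated 18 h with test compound at 0.01–10 μM, or control compounds at 10 μM. Lysates separated by SDS–PAGE, transferred to PVDF, blocked 1 h in 5% blocker/TBST, probed for each STAT protein, and detected by chemiluminescence.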

Test [7] deals with T7, Protein cereblon/Signal transducer and activator of transcription 3 (Homo sapiens, UniProt P40763+Q96SW2). As to the kind of experiment: Protac activity at CRBN/STAT3 in human MOLM16 cells assessed as degradation of STAT3 at 1 uM incubated for 4 hrs by Western blot analysis. The test is classed as cell-based. Put shortly: (§3)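 Molm-16 cells treated 4 h with serially diluted compound. Lysates immunoblotted (SDS–PAGE, PVDF, 5% blocker/TBST, chemiluminescence) for total STAT3 and pSTAT3 Y705. DC50 taken as the concentration reducing total STAT3 by 50%.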

The nature of test [8]: Antiproliferative activity against human MOLM16 cells assessed as reduction in cell viability incubated for 4 days by cell-titer glo luminescent assay. The test is classed as functional, cell-based. As to conditions: MOLM16, 96 h. The method in brief:
(§4)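 Viability assay: cells incubated with serially diluted compounds for 4 days, viability read by CellTiter-Glo luminescence; IC50 from concentration–response.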

The target in test [9] is T7, Protein cereblon/Signal transducer and activator of transcription 3. As to the kind of experiment: Protac activity at CRBN/STAT3 in human SUDHL1 cells assessed as degradation of STAT3 incubated for 16 hrs by Western blot analysis. Type of test: cell-based.
For test [10] the target is unchanged. As to the kind of experiment: Protac activity at CRBN/STAT3 in human MOLM16 cells assessed as degradation of STAT3 at 10 uM incubated for 4 hrs by Western blot analysis. Type of test: cell-based. Put shortly: as §1
Test [11] has the same target. As to the kind of experiment: Protac activity at CRBN/STAT3 in human MOLM16 cells assessed as degradation of STAT3 incubated for 4 hrs by Western blot analysis. Type of test: cell-based. The method in brief: as §3
Test [12] shares this target. As to the kind of experiment: Protac activity at CRBN/STAT3 in human SUDHL1 cells assessed as degradation of STAT3 at 10 uM incubated for 18 hrs by Western blot analysis. Type of test: cell-based. The method in brief: as §2
Test [13] concerns the target T1, Signal transducer and activator of transcription 3. Kind of test: Binding affinity to recombinant human His/SUMO-tagged STAT3 (127 to 688 residues) expressed in Escherichia coli Rosetta (DE3) incubated for 1 hr by fluorescence polarization assay. In general terms: In fluorescence polarisation assays a small probe gives low polarisation when free and higher when bound to something large.

Test [14] deals with SU-DHL-1. Kind of test: Antiproliferative activity against human SUDHL1 cells assessed as reduction in cell viability incubated for 4 days by cell-titer glo luminescent assay. The test is classed as functional, cell-based. The conditions noted are these: SU-DHL-1, 96 h. Put shortly:
as §4

The target of test [15] is T7, Protein cereblon/Signal transducer and activator of transcription 3. As to the kind of experiment: Protac activity at CRBN/STAT3 in human SUDHL1 cells assessed as degradation of phosphorylated STAT3 Y705 upto 10 uM incubated for 16 hrs by Western blot analysis. Type of test: cell-based.
Test [16] concerns the target T8, Protein cereblon/Signal transducer and activator of transcription 4 (Homo sapiens) (UniProt Q96SW2+Q14765). Kind of test: Protac activity at CRBN/STAT4 in human MOLM16 cells assessed as degradation of STAT4 at 10 uM incubated for 4 hrs by Western blot analysis. Type of test: cell-based. The method in brief: as §1
The target in test [17] is T8, Protein cereblon/Signal transducer and activator of transcription 4 (Homo sapiens). As to the kind of experiment: Protac activity at CRBN/STAT4 in human SUDHL1 cells assessed as degradation of STAT4 at 10 uM incubated for 18 hrs by Western blot analysis. The test is classed as cell-based. The method in brief: as §2
Test [18] has as its target T7, Protein cereblon/Signal transducer and activator of transcription 3. Kind of test: Protac activity at CRBN/STAT3 in human SUDHL1 cells assessed as degradation of STAT3 upto 10 uM incubated for 16 hrs by Western blot analysis. Type of test: cell-based.
Test [19] addresses T5, Protein cereblon/Signal transducer and activator of transcription 5B (Homo sapiens). As to the kind of experiment: Protac activity at CRBN/STAT5B in human SUDHL1 cells assessed as degradation of STAT5B at 10 uM incubated for 18 hrs by Western blot analysis. The test is classed as cell-based. Put shortly:
as §2

Test [20] deals with T4, Protein cereblon/Signal transducer and activator of transcription 6 (Homo sapiens). Kind of test: Protac activity at CRBN/STAT6 in human MOLM16 cells assessed as degradation of STAT6 at 10 uM incubated for 4 hrs by Western blot analysis. The test is classed as cell-based. Put shortly: as §1
Test [21] deals with T6, Protein cereblon/Signal transducer and activator of transcription 2 (Homo sapiens). As to the kind of experiment: Protac activity at CRBN/STAT2 in human MOLM16 cells assessed as degradation of STAT2 at 10 uM incubated for 4 hrs by Western blot analysis. The test is classed as cell-based. The method in brief: as §1
Test [22] deals with T3, Protein cereblon/Signal transducer and activator of transcription 1-alpha/beta (Homo sapiens). Kind of test: Protac activity at CRBN/STAT1 in human SUDHL1 cells assessed as degradation of STAT1 at 10 uM incubated for 18 hrs by Western blot analysis. Type of test: cell-based. The method in brief:
as §2

The target of test [23] is T7, Protein cereblon/Signal transducer and activator of transcription 3. As to the kind of experiment: Protac activity at CRBN/STAT3 in human MOLM16 cells assessed as degradation of phosphorylated STAT3 Y705 at 1 uM incubated for 4 hrs by Western blot analysis. The test is classed as cell-based. The method in brief:
as §3

Test [24] deals with T2, Protein cereblon/Signal transducer and activator of transcription 5A (Homo sapiens). Kind of test: Protac activity at CRBN/STAT5A in human SUDHL1 cells assessed as degradation of STAT5A at 10 uM incubated for 18 hrs by Western blot analysis. Type of test: cell-based. The method in brief: as §2
Test [25] deals with T7, Protein cereblon/Signal transducer and activator of transcription 3. As to the kind of experiment: Protac activity at CRBN/STAT3 in human SUDHL1 cells assessed as degradation of phosphorylated STAT3 Y705 upto 5 uM incubated for 16 hrs by Western blot analysis. The test is classed as cell-based.
Test [26] shares this target. As to the kind of experiment: Protac activity at CRBN/STAT3 in human SUDHL1 cells assessed as degradation of STAT3 upto 5 uM incubated for 16 hrs by Western blot analysis. The test is classed as cell-based.
The target is the same in test [27]. As to the kind of experiment: Protac activity at CRBN/STAT3 in human MOLM16 cells assessed as degradation of STAT3 up to 10 uM incubated for 4 hrs by Western blot analysis. The test is classed as cell-based. Put shortly:
as §3

Test [28] concerns Mus musculus. Kind of test: In vivo degradation of STAT3 in CD1 mouse at 25 mg/kg, iv measured upto 48 hrs by Western blot analysis. Type of test: functional, organism-based. The method in brief:
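Female CD-1 mice given a single intravenous dose in 10% PEG400 + 90% PBS, or vehicle. Euthanized at set time points. Spleen harvested and lysates immunoblotted for STAT3.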

The source made the active and inactive calls. The calls are words filed in the database; no cut-off is given here.

T2 sequence (P42229 whole entry, looked up): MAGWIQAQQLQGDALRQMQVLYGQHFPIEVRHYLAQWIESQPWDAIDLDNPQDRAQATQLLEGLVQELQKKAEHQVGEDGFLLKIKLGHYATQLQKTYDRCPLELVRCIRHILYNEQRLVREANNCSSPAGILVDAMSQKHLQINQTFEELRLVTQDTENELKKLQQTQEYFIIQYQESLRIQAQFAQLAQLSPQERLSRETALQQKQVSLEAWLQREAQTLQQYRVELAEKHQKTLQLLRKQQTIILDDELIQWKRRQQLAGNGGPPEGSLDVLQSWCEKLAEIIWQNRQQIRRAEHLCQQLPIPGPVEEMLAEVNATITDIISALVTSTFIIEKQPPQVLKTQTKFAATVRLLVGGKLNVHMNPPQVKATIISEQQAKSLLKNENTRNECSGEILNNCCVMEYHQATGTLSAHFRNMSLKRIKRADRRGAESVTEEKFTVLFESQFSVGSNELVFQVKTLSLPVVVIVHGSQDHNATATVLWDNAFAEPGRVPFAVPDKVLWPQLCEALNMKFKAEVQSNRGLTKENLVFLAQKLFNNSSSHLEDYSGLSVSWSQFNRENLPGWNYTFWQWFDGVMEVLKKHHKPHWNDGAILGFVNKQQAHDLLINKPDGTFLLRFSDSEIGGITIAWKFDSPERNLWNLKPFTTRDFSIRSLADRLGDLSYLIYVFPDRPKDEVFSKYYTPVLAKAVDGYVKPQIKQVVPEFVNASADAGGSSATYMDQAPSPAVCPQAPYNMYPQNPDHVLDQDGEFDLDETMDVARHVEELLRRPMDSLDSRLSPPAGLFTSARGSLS
T2 sequence (Q96SW2 whole entry, looked up): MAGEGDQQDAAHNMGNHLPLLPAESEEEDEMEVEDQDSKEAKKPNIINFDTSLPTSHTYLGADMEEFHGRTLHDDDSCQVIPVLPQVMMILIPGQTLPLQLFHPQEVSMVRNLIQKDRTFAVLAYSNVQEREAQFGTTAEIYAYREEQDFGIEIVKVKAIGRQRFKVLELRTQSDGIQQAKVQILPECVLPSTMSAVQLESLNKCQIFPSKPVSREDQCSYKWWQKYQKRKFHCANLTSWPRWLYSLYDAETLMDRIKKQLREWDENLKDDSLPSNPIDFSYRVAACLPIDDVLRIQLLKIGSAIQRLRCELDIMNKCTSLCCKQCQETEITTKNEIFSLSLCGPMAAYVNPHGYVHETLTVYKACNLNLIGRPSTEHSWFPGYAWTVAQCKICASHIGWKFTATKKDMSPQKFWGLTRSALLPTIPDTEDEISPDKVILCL
T5 sequence (P51692 whole entry, looked up): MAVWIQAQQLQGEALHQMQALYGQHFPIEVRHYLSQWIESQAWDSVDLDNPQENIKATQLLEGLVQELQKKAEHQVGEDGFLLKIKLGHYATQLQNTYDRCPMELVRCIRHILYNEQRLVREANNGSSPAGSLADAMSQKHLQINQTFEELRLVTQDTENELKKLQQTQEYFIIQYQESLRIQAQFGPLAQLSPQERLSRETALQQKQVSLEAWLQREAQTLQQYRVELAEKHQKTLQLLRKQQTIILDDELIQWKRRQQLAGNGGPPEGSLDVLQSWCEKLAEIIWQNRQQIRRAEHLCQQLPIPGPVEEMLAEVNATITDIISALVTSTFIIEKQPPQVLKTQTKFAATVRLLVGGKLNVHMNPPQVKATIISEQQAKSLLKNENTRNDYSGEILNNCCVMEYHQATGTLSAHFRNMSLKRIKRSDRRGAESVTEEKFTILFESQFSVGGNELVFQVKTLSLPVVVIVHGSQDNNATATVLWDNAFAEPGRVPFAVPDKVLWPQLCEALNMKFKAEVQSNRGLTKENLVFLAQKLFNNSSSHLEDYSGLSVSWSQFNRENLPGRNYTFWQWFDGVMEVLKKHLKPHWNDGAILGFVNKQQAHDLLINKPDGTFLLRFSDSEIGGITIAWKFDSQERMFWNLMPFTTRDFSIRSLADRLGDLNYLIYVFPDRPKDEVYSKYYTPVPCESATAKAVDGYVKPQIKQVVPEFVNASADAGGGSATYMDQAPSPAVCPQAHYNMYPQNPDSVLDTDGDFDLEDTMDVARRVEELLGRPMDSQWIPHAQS
T5 sequence (Q96SW2 whole entry, looked up): as the sequence (Q96SW2 whole entry, looked up) above
T4 sequence (P42226 2-847 limits assumed): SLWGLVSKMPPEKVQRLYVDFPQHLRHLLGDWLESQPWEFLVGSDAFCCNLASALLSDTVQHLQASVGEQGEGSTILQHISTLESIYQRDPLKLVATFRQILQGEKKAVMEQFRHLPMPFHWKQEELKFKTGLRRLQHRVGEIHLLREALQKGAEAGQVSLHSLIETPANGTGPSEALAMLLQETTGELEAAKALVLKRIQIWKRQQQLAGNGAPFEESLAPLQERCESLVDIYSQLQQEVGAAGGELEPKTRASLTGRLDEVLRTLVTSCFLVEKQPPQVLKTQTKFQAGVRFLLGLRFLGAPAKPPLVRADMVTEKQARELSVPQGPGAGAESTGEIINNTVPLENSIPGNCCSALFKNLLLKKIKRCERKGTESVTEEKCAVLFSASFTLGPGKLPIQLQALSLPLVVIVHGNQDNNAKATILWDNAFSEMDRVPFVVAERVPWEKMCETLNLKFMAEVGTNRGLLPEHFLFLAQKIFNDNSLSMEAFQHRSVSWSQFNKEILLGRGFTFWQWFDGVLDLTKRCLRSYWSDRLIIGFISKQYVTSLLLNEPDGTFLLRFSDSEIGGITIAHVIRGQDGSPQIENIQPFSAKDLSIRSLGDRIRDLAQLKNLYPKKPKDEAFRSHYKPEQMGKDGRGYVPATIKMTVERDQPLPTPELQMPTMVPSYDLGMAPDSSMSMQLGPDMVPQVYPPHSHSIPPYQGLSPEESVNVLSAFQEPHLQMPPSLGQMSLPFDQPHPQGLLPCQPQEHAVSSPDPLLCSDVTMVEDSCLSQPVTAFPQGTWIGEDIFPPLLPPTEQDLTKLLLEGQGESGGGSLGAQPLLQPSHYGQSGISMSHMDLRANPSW
T4 sequence (Q96SW2 whole entry partner): as the sequence (Q96SW2 whole entry, looked up) above
T6 sequence (P52630 whole entry, looked up): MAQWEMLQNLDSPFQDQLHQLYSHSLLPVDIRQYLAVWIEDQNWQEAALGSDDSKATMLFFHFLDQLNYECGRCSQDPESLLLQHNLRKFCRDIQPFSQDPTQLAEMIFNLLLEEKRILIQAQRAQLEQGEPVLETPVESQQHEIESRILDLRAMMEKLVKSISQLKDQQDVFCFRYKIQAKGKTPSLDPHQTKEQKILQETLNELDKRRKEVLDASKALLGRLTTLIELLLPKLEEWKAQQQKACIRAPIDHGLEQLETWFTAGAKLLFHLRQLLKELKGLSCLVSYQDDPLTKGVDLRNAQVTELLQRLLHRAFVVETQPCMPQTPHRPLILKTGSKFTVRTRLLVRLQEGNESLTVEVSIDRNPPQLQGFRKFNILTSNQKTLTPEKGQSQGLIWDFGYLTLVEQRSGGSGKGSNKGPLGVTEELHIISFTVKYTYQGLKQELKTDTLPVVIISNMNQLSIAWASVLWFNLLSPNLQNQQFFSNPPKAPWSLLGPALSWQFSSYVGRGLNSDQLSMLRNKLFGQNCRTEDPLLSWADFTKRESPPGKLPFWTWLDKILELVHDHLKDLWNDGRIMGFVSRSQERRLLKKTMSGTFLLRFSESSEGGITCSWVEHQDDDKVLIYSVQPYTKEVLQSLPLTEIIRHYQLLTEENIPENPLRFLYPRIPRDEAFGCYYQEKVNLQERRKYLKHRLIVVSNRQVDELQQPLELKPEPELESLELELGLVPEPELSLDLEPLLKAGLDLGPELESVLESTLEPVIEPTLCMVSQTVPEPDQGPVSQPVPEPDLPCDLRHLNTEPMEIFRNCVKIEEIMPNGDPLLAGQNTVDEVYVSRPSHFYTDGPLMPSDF
T6 sequence (Q96SW2 whole entry, looked up): as the sequence (Q96SW2 whole entry, looked up) above
T8 sequence (Q14765 whole entry, looked up): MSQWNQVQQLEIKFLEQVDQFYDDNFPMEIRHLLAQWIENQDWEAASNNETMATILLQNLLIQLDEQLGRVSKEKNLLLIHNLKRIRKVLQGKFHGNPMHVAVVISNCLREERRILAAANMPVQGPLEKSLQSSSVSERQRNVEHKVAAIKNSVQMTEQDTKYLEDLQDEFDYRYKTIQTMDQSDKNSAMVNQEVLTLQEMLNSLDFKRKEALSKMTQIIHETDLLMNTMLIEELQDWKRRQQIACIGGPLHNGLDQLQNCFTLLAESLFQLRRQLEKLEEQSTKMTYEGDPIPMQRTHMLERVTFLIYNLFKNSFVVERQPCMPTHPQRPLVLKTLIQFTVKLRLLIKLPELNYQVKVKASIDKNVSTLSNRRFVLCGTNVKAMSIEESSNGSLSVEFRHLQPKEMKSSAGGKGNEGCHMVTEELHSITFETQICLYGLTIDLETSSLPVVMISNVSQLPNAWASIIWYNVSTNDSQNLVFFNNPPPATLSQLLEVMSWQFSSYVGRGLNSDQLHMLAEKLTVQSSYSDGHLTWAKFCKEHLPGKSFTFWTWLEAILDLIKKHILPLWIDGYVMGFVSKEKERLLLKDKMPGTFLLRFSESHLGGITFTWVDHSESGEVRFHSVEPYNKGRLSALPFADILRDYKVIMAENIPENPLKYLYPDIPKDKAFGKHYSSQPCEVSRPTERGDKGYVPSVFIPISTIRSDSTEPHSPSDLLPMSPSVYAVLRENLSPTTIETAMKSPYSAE
T8 sequence (Q96SW2 whole entry, looked up): as the sequence (Q96SW2 whole entry, looked up) above

The term Ki denotes the dissociation constant of the complex between target and ligand, obtained from inhibition or displacement. Regarding `NC(=O)CC[C@H](NC(=O)[C@@H]1CC[C@@H]2CCCC[C@H](NC(=O)c3cc4cc(CP(=O)(O)O)ccc4[nH]3)C(=O)N21)C(=O)NCc1ccccc1`, the Ki in test [1] was 0.761 µM.
The IC50 is the point on the concentration scale where inhibition reaches its midpoint. One may read the DC50 as the concentration at which degradation of the target reaches its halfway point. As for `CC(=O)N1CC[C@H]2CC[C@@H](C(=O)N[C@@H](CCC(N)=O)C(=O)NC(c3ccccc3)c3ccccc3)N2C(=O)[C@@H](NC(=O)c2cc3cc(C(F)(F)P(=O)(O)O)ccc3[nH]2)C1`, the outcome in test [2], in test [3], in test [4], in [5], in test [6] and in test [7] was inactive. For the same compound, the outcome in [10], in [12], in [15], in test [16], in test [17] and in test [18] was inactive. The outcome in [19], in [20], in [21], in [22], in test [23] and in test [24] was inactive. Also, the values for the IC50 in test [8] and in test [14] were 6.45 µM and more than 10 µM, respectively. Further, the half-maximal degradation concentration (DC50) in test [9] and in test [11] was more than 10 µM each time. Moreover, in test [13], the Ki amounted to 0.014 µM.
For `C/C(=C\C(=O)N[C@H]1CN(C(=O)CCCCCC#Cc2cccc3c2CN(C2CCC(=O)NC2=O)C3=O)CC[C@H]2CC[C@@H](C(=O)N[C@@H](CCC(N)=O)C(=O)NC(c3ccccc3)c3ccccc3)N2C1=O)c1ccc(C(F)(F)P(=O)(O)O)cc1` (some centres not stated), the result in test [25] and in test [26] was inactive. Also, the values for the IC50 in test [8] and in test [14] were 1.25 µM and more than 10 µM, respectively. Moreover, the DC50 was more than 10 µM in test [9] and 4.45 µM in [11].
Regarding `CN1C(=O)CCC(N2Cc3c(C#CCCCCCC(=O)N4CC[C@H]5CC[C@@H](C(=O)N[C@@H](CCC(N)=O)C(=O)NC(c6ccccc6)c6ccccc6)N5C(=O)[C@@H](NC(=O)c5cc6cc(C(F)(F)P(=O)(O)O)ccc6[nH]5)C4)cccc3C2=O)C1=O` (some centres not stated), the result in test [2], in [3], in [4], in test [5], in [6] and in test [10] was inactive. The result in [12], in [15], in test [16], in test [17], in [18] and in test [19] was inactive. For the same compound, the outcome in [20], in test [21], in test [22] and in [24] was inactive. For the same compound, the Activity in test [27] is 0%. Further, the values for the IC50 in [8] and in test [14] were 5.21 µM and more than 10 µM, respectively. The DC50 in [9] and in [11] was more than 10 µM throughout.
As for `NC(=O)CC[C@H](NC(=O)[C@@H]1CC[C@@H]2CCN(C(=O)CCCCCC#Cc3cccc4c3C(=O)N(C3CCC(=O)NC3=O)C4=O)C[C@H](NC(=O)c3cc4cc(C(F)(F)P(=O)(O)O)ccc4[nH]3)C(=O)N21)C(=O)NC(c1ccccc1)c1ccccc1` (some centres not stated), the outcome in test [25] and in [26] was inactive. For the same compound, the IC50 in [8] was 0.582 µM; in test [14], more than 10 µM. Besides, the DC50 is more than 10 µM in test [9] and 3.54 µM in [11].
As for `NC(=O)CC[C@H](NC(=O)[C@@H]1CC[C@@H]2CCN(C(=O)NCCCCC#Cc3cccc4c3CN(C3CCC(=O)NC3=O)C4=O)C[C@H](NC(=O)c3cc4cc(C(F)(F)P(=O)(O)O)ccc4[nH]3)C(=O)N21)C(=O)NC(c1ccccc1)c1ccccc1` (some centres not stated), the IC50 in test [8] turned out to be 0.091 µM; in [14], 0.43 µM. Moreover, the DC50 in test [9] turned out to be 0.011 µM; in test [11], 0.05 µM. Moreover, in test [28], the result was Active.

The record behind these values is ChEMBL document CHEMBL4354826, “Structure-Based Discovery of SD-36 as a Potent, Selective, and Efficacious PROTAC Degrader of STAT3 Protein” (J Med Chem, 2019).
